Test results reported in ChEMBL document CHEMBL4334487, “Cytotoxic Microcolin Lipopeptides from the Marine Cyanobacterium Moorea producens” (J Nat Prod, 2019).

system: NCI-H460; assay: Cytotoxicity against human NCI-H460 cells assessed as reduction in cell viability incubated for 48 hrs by MTT assay; assay type: functional, cell-based; settings: NCI-H460, 48 h
In short: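 H-460 non-small-cell lung carcinoma cells in RPMI-1640 with 10% FBS and 1% penicillin/streptomycin, used within 28 passages per frozen batch. Seeded at 3.33 × 10^4 cells/mL, adhered 24 h, then treated 48 h. Ten concentrations from 30 μM down by 0.3164-fold serial dilution; 1% DMSO negative control, doxorubicin positive control.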

Question: With COc1cccc2c1C(=O)c1c(O)c3c(c(O)c1C2=O)C[C@@](O)(C(=O)CO)C[C@@H]3O[C@H]1C[C@H](N)[C@H](O)[C@H](C)O1 [DOXORUBICIN] as the compound, how does the IC50 read?
Answer: Its IC50 is 0.18 µM.

Question: Which IC50 does the source give for CCCC[C@@H](C)C[C@@H](C)C(=O)N(C)[C@@H](C=C(C)C)C(=O)N[C@H](C(=O)N(C)[C@H](C(=O)N1CCC[C@H]1C(=O)N1C(=O)C=C[C@@H]1C)C(C)C)[C@@H](C)OC(C)=O here?
Answer: Its IC50 is 1 µM.

Question: Which IC50 does the source give for CCCC[C@@H](C)C[C@@H](C)C(=O)N(C)[C@@H](CC(C)C)C(=O)N[C@H](C(=O)N(C)[C@H](C(=O)N1C[C@@H](O)C[C@H]1C(=O)N1C(=O)C=C[C@@H]1C)C(C)C)[C@@H](C)OC(C)=O here?
Answer: The IC50 was 0.006 µM.

Question: CCCC[C@@H](C)C[C@@H](C)C(=O)N(C)[C@@H](CC(C)C)C(=O)N[C@H](C(=O)N(C)[C@H](C(=O)N1C[C@@H](O)C[C@H]1C(=O)N1C(=O)C=C[C@@H]1C)C(C)C)[C@@H](C)O was tested. Which IC50 did it give?
Answer: The IC50 was 0.075 µM.

Question: CCCC[C@@H](C)C[C@@H](C)C(=O)N(C)[C@@H](CC(C)C)C(=O)N[C@H](C(=O)N(C)[C@H](C(=O)N1CCC[C@H]1C(=O)N1C(=O)CC[C@@H]1C)C(C)C)[C@@H](C)OC(C)=O was tested. Which IC50 did it give?
Answer: Its IC50 is 5 µM.

Question: Which IC50 does the source give for CCCC[C@@H](C)C[C@@H](C)C(=O)N(C)[C@@H](CC(C)C)C(=O)N[C@H](C(=O)N[C@H](C(=O)N1CCC[C@H]1C(=O)N1C(=O)C=C[C@@H]1C)C(C)C)[C@@H](C)OC(C)=O here?
Answer: Its IC50 is 0.069 µM.

Question: For CCCC[C@@H](C)C[C@@H](C)C(=O)N(C)[C@@H](CC(C)C)C(=O)N[C@H](C(=O)N(C)[C@H](C(=O)N1C[C@@H](O)C[C@H]1C(=O)O)C(C)C)[C@@H](C)OC(C)=O, which IC50 is on record?
Answer: Its IC50 is 0.51 µM.

Question: How did the IC50 turn out when CCCC[C@@H](C)C[C@@H](C)C(=O)N(C)[C@@H](CC(C)C)C(=O)N[C@H](C(=O)N(C)[C@H](C(=O)N1CCC[C@H]1C(=O)N1C(=O)C=C[C@@H]1C)C(C)C)[C@@H](C)OC(C)=O was run?
Answer: The IC50 was 0.91 µM.

Question: How did the IC50 turn out when CCCC[C@@H](C)C[C@@H](C)C(=O)N(C)[C@@H](C=C(C)C)C(=O)N[C@H](C(=O)N(C)[C@H](C(=O)N1C[C@@H](O)C[C@H]1C(=O)N1C(=O)C=C[C@@H]1C)C(C)C)[C@@H](C)O was run?
Answer: Its IC50 is 0.16 µM.

Question: Which IC50 does the source give for CCCC[C@@H](C)C[C@@H](C)C(=O)N(C)[C@@H](CC(C)C)C(=O)N[C@H](C(=O)N(C)[C@H](C(=O)N1CCC[C@H]1C(=O)N1C(=O)CC[C@@H]1C)C(C)C)[C@@H](C)O here?
Answer: The IC50 was over 30 µM.

Question: With CCCCCC[C@@H](C)C(=O)N(C)[C@@H](CC(C)C)C(=O)N[C@H](C(=O)N(C)[C@H](C(=O)N1CCC[C@H]1C(=O)N1C(=O)C=C[C@@H]1C)C(C)C)[C@@H](C)OC(C)=O as the compound, how does the IC50 read?
Answer: Its IC50 is 0.55 µM.

Question: How did the IC50 turn out when CCCC[C@@H](C)C[C@@H](C)C(=O)N(C)[C@@H](CC(C)C)C(=O)N[C@H](C(=O)N(C)[C@H](C(=O)N1CCC[C@H]1C(=O)N1C(=O)C=C[C@@H]1C)C(C)C)[C@@H](C)O was run?
Answer: Its IC50 is 0.65 µM.

Question: How did the IC50 turn out when CCCC[C@@H](C)C[C@@H](C)C(=O)N(C)[C@@H](CC(C)C)C(=O)N[C@H](C(=O)N(C)[C@H](C(=O)N1C[C@@H](O)C[C@H]1C(=O)N1C(=O)C=C[C@@H]1C)C(C)C)[C@@H](C)OC(=O)CC was run?
Answer: Its IC50 is 0.2 µM.

Question: With CCCCCC[C@@H](C)C(=O)N(C)[C@@H](CC(C)C)C(=O)N[C@H](C(=O)N(C)[C@H](C(=O)N1C[C@@H](O)C[C@H]1C(=O)N1C(=O)C=C[C@@H]1C)C(C)C)[C@@H](C)OC(C)=O as the compound, how does the IC50 read?
Answer: The IC50 was 0.047 µM.

Question: CCCC[C@@H](C)C[C@@H](C)C(=O)N(C)[C@@H](C=C(C)C)C(=O)N[C@H](C(=O)N(C)[C@H](C(=O)N1C[C@@H](O)C[C@H]1C(=O)N1C(=O)C=C[C@@H]1C)C(C)C)[C@@H](C)OC(C)=O was tested. Which IC50 did it give?
Answer: Its IC50 is 0.037 µM.

Question: Which IC50 does the source give for CCCC[C@@H](C)C[C@@H](C)C(=O)N(C)[C@@H](CC(C)C)C(=O)N[C@H](C(=O)N(C)[C@H](C(=O)N1C[C@@H](O)C[C@H]1C(=O)N1C(=O)CC[C@@H]1C)C(C)C)[C@@H](C)OC(C)=O here?
Answer: The IC50 was 2.8 µM.

Question: How did the IC50 turn out when CCCC[C@@H](C)C[C@@H](C)C(=O)N(C)[C@@H](CC(C)C)C(=O)N[C@H](C(=O)N(C)[C@H](C(=O)N1C[C@@H](O)C[C@H]1C(=O)N1C(=O)CC[C@@H]1C)C(C)C)[C@@H](C)O was run?
Answer: Its IC50 is 2 µM.
